This is an account of results in PubChem BioAssay AID720717 (ICCB-Longwood Screening Facility, Harvard Medical School, 2013).

Structures are written as SMILES. Among all 51,000 compounds or so, about 150 (0.29%) were called active. The sample holds actives, similar compounds and a random draw of the others, so the mix is not that of the screen.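 How the source made its calls: active means both repeat wells score below -2 in polarization z-score versus plate sample wells, excluding overly bright wells; inactive means the rest.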

This test deals with LANA (ORF73) N-terminal peptide binding to nucleosomes, Human herpesvirus 8. Description: LANA N-terminal peptide–nucleosome interaction blockers – biochemical, fluorescence polarization, FITC-LANA1-23, chicken nucleosomes, primary screen (AID 720717). The note with it: FITC-LANA1-23 / chicken nucleosome fluorescence polarization; hits give low values. The gist of the method: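 test system = FITC-LANA peptide and chicken nucleosomes | amount = 240 nM purified chicken nucleosomes (480 nM peptide binding sites), final | reagent = 50 nM FITC-LANA1-23 probe | medium = TEN-BT buffer, pH 7.5 | doses = single compound addition by pin transfer, 100 nL per well | timing = 10–45 min, room temperature | detection = fluorescence polarization | repeats = duplicate plates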
(Fluorescence polarisation rises when a labelled molecule tumbles more slowly, as on binding a larger partner.)
With `CCC(=O)N1CCc2cc(S(=O)(=O)NCC(OC)OC)ccc21`, the z-score is 0.461 (inactive).
The same measure for `CCN(CC)S(=O)(=O)c1ccc2c(c1)CC(C)N2C(=O)C1CC1` (configuration not stated): 1.02 (inactive); for `CC(C)NC(=S)N/N=C/c1ccn[nH]1`: 0.944 (inactive); for `Cc1cc(N2CC(C)CC(C)C2)nc2ccc(NC(=O)CCC(=O)NCc3ccco3)cc12` (configuration not stated): -1.27 (inactive).
Consider `CN(Cc1ccccc1)c1ncnc2c1nc1n2CCCCC1`, for which the z-score was -0.37 (inactive).
With `CCN(Cc1ccccc1)C(=O)C1CCN(Cc2cc(Br)c(O)c(OC)c2)CC1`, the z-score was -0.834 (inactive).
Regarding `CN1C(=O)CC(N2CCN(C/C=C/c3ccccc3)CC2)C1=O` (configuration not stated), the z-score was 0.0475 (inactive).
The same measure for `O=C(O)c1cccc2c1C(=O)N(C1CCCC1)C2`: 0.735 (inactive); for `Cc1ccc(Cn2cc(C(=O)Nc3cccnc3)ccc2=O)cc1`: -0.673 (inactive).
For `CCC(=O)NC1CC(=O)N(c2ccc(F)cc2)C1` (configuration not stated) the value was -0.098 (inactive); for `COc1ccc(C(=O)N(C)C2CCCCC2)cc1`, -0.539 (inactive); for `O=C1C=CC(=O)N1Nc1ccccc1`, 0.669 (inactive).
With `CC(Sc1nnc(COc2ccccc2)n1-c1ccccc1)C(=O)O` (configuration not stated), the z-score is 0.582 (inactive).
The same measure for `O=C(Nc1ccc2nc(CN3CCCCC3)[nH]c2c1)c1cccs1`: -0.0365 (inactive); for `O=S1(=O)CCC(S(=O)(=O)NC2CCCC2)C1` (configuration not stated): -1.02 (inactive).
The same measure for `Clc1ccc(C2N=C(c3cnccn3)NN2)cc1` (configuration not stated): -2.98 (active); for `COc1ccc(CCN2C(=O)CSC2c2ccc3cccc(O)c3n2)cc1OC` (configuration not stated): 1.12 (inactive).
As to `O=S(=O)(c1cnc[nH]1)N1CCN(Cc2ccccc2)CC1`, the z-score was -0.596 (inactive).
For `O=C(CNc1ccc(C(=O)O)cc1)NCc1ccc2c(c1)OCO2` the value was 0.298 (inactive); for `CCCc1cc(SCC(=O)O)n2c(nc3ccccc32)c1C#N`, -0.397 (inactive); for `CCCNC(=O)c1cc2c(Cl)ccc3c2n1CCO3`, -0.473 (inactive).
The same measure for `CCN1C(=Nc2ccc(O)cc2)SC/C1=C\C(=O)OC`: 2.25 (inactive); for `CCOC(=O)NCc1cc(C(=O)O)ccc1O`: 0.19 (inactive); for `Cc1[nH]n(-c2ccccc2)c(=O)c1C(=O)C(F)(F)F`: -0.607 (inactive).
The same measure for `O=C1c2ccccc2OCC12COC(c1ccccc1)OC2` (configuration not stated): -1.2 (inactive); for `COc1ccc2oc(=O)cc(-c3cc4ccccc4o3)c2c1`: -0.251 (inactive); for `CCOC(=O)c1nn(-c2ccccc2)c(C(=O)OCC)c1N(C(=O)CC)C(=O)CC`: -0.275 (inactive).
For `O=C(CSc1nc2ncccc2o1)NCc1ccco1`, the z-score was 0.0485 (inactive).
The same measure for `CCCc1cc(=O)[nH]c2c1c(C)nn2-c1cccc(F)c1`: 1.12 (inactive); for `CCCCC(C)C(N)=O` (configuration not stated): -0.323 (inactive); for `O=C(Nc1ccc(Cl)cc1)c1ncoc1-c1cccs1`: 0.41 (inactive).
Regarding `O=C(COc1ccccc1)n1c(=O)oc2ccccc21`, the z-score is -1.36 (inactive).
Take `Cc1cc(NCc2cccnc2)no1`: the z-score is -0.669 (inactive).
As to `O=C(NCc1ccncc1)C1CCN(C(=O)c2cccc(Cl)c2)CC1`, the z-score was 0.832 (inactive).
The same measure for `Cc1cccc2cnn(CC(=O)N3CCc4ccccc4C3)c12`: 0.198 (inactive).
The same measure for `OCc1cccnc1Sc1ccccc1`: 0.147 (inactive); for `CCOC(=O)C(N)Cc1c[nH]c2ccccc12` (configuration not stated): 0.0765 (inactive).
The same measure for `Cc1ccc(C(CC(=O)O)c2ccccc2)c(O)c1` (configuration not stated): 0.53 (inactive); for `CC(C)(C)C(=O)N(Cc1ccccc1)c1ccccn1`: 0.774 (inactive); for `CCNc1nc(N2CCOCC2)c2ccccc2n1`: 1.02 (inactive).
For the compound `O=C(O)CN1CC(=O)Nc2ccccc21`, the z-score was 0.771 (inactive).
The same measure for `COc1ccc(N(C)S(=O)(=O)c2ccc3c(c2)CC(C)N3C(=O)C2CC2)c(OC)c1` (configuration not stated): -0.361 (inactive); for `COc1cc(Br)cc(/C=N/O)c1O`: -0.372 (inactive).
The same measure for `CN(C)CCC(O)c1cc(Cl)sc1Cl` (configuration not stated): 0.472 (inactive).
The same measure for `O=C(NCc1ccccn1)c1ccc2c(c1)CCN2S(=O)(=O)c1ccc(Cl)cc1`: -0.107 (inactive); for `Cc1nnc(NC2CC2)c2c1nnn2Cc1ccc(F)cc1`: 0.653 (inactive).
As to `CN(C)/C=C/c1nc(C(F)(F)F)c(C#N)s1`, the z-score is 5.21 (inactive).
For `Cc1cc(N2CCOCC2)nc2ccc(NC(=O)CCC(=O)NC3CCCCC3)cc12` the value was 0.0965 (inactive).
The same measure for `Cc1cccc(-n2nc(C)c3c(C)cc(=O)oc32)c1`: 0.165 (inactive); for `O=C1CCCC2=C1C(c1ccccn1)Nc1ccc3ncccc3c12` (configuration not stated): -0.381 (inactive).
For `CN(C)C(CNC(=O)c1cc2ccccc2oc1=O)c1ccco1` (configuration not stated) the value was -0.421 (inactive); for `CN(C)c1ccc(-c2nnc(-c3cccnc3)o2)cc1`, -0.139 (inactive); for `Cc1ccsc1/C=N/c1sc2c(c1C#N)CCCC2`, -0.764 (inactive).
On to `Cc1ccc(S(=O)(=O)Nc2cccc(C(=O)N3CCCCC3)c2)cc1`, for which the z-score was 1.2 (inactive).
Regarding `COC(=O)c1nnn(-c2nonc2N)c1CN1C(=O)c2ccccc2C1=O`, the z-score was -0.366 (inactive).
For `CCOC(=O)c1ccc2c(c1)sc1nc(-c3cccc(OC)c3)cn12` the value was -1.21 (inactive); for `CC(=O)O/N=C/c1ccc(N(C)C)cc1`, 0.621 (inactive).
The same measure for `CCOC(=O)C1=NNC2C(=O)N(c3cc(Cl)ccc3OC)C(=O)C12` (configuration not stated): -0.513 (inactive).
The same measure for `Nc1nonc1-n1nnc(C(=O)N=Nc2c(O)[nH]c3ccc(Br)cc23)c1-c1ccccc1`: 0.712 (inactive).
Consider `O=C1OC(c2ccco2)=N/C1=C1/C=C(c2cccs2)Oc2ccccc21`, for which the z-score was -0.0915 (inactive).
In the case of `Cc1cccc(C)c1N1CCN(S(=O)(=O)N2CCCCC2)CC1`, the z-score was -1.66 (inactive).
Regarding `CCNC(=S)N1CCN(CCN=CC2=C(O)CC(C)(C)CC2=O)CC1`, the z-score is 0.296 (inactive).
The same measure for `O=C(Cc1ccccc1)n1nc(-c2ccco2)nc1NCc1ccccc1`: 0.165 (inactive); for `CC(=O)N1c2ccccc2NC(=O)C1CC(=O)Nc1cccc(C)c1` (configuration not stated): 2.28 (inactive); for `Cn1c(=O)c2c(nc(N3CCNCC3)n2C)n(C)c1=O`: 0.302 (inactive).
For `CCNC(=O)CC1C(=O)N(c2ccc(OC)cc2)C(=O)N1CCOC` (configuration not stated), the z-score was -0.571 (inactive).
The same measure for `COc1ccc(Cn2ccc3nc4ccn(Cc5ccc(OC)cc5)c(=O)c4cc3c2=O)cc1`: 0.327 (inactive).
For `O=C(Nc1ccc(Cl)cc1)Nc1cc(C(=O)NCC2CCCO2)ccc1N1CC2CC(C1)c1cccc(=O)n1C2` (configuration not stated) the value was 0.571 (inactive); for `CCOC(=O)c1cc(-c2ccc(C)cc2)n(CCC(=O)Nc2nccs2)c1C`, 0.181 (inactive).
The same measure for `Cc1ccc(NC(=O)CSC2=NC(=O)CC(=O)N2)cc1`: -0.876 (inactive); for `S=C(Cc1ccccc1)N1CCCCC1`: 0.211 (inactive); for `O=c1[nH]cc(S(=O)(=O)N2CCc3ccccc32)c(=O)[nH]1`: -0.177 (inactive).
On to `Cn1ncc(Br)c1-c1cccc(NC(=O)COCC(=O)O)c1`, for which the z-score was -1.14 (inactive).
On to `CCc1ccc(C(c2c(C)[nH][nH]c2=O)C(C#N)C#N)cc1` (configuration not stated), for which the z-score is 0.261 (inactive).
As for `Cc1ccc(-n2nc(C)c(C(=O)O)n2)cc1`, the z-score was -0.785 (inactive).
Turning to `O=C(Nc1ccc(-c2cn3cccnc3n2)cc1)C1CCCC1`, the z-score is 0.642 (inactive).
The same measure for `Cc1ccc2c(n1)sc1c(=O)n(-c3ccccc3)nnc12`: 0.192 (inactive); for `O=C1C2C3C=CC(C3)C2C(=O)N1C1CC2CCC1C2` (configuration not stated): -0.407 (inactive); for `Cc1[nH][nH]c(=O)c1C(c1cccc(Cl)c1)C(C#N)C#N` (configuration not stated): -0.349 (inactive).
For the compound `O=C(OCc1ccccc1Cl)c1cc(=O)[nH]c2ccccc12`, the z-score is -1.04 (inactive).
For `CCc1ccc2[nH]c(=O)c(CN(Cc3ccco3)C(=O)c3ccccc3)cc2c1` the value was 0.0145 (inactive); for `COc1cccc(NS(=O)(=O)c2ccc3[nH]cc(C(=O)N4CCCCC4C)c(=O)c3c2)c1` (configuration not stated), 0.613 (inactive).
The same measure for `N#Cc1c(F)cccc1NC(=O)CN1CCCCC1`: -0.136 (inactive); for `Cc1nc(CC(=O)Nc2cccc(Cl)c2)cs1`: -0.419 (inactive).
For `O=S1(=O)CCC(S(=O)(=O)N2CCCC2)C1` (configuration not stated) the value was -0.472 (inactive).
For the compound `CCCn1c(SCC(=O)N2CCCc3ccccc32)nnc1C(C)C`, the z-score is -2.58 (inactive).
For the compound `O=C(CN1Cc2ccccc2C1=O)N1CC=C(c2ccccc2)CC1`, the z-score was -0.481 (inactive).
Consider `O=C(C1CCN(Cc2cnn(-c3ccccc3)c2-n2cccc2)CC1)N1CCC2(CC1)OCCO2`, for which the z-score was 0.0245 (inactive).
In the case of `O=C1c2ccccc2C(=O)N1CNc1ccc(I)cc1`, the z-score was -0.239 (inactive).
`COC(=O)c1ccccc1NC(=O)C(F)(F)F`: the z-score was -0.55 (inactive).
The same measure for `C(=N\N(Cc1ccccc1)Cc1ccccc1)/c1ccco1`: -1.14 (inactive); for `O=C(CC1Nc2ccccc2NC1=O)Nc1ccccc1NC(=O)CC1Nc2ccccc2NC1=O` (configuration not stated): -0.867 (inactive).
For `CC(Oc1ccccc1)c1ccnc2ncnn12` (configuration not stated) the value was 1.01 (inactive); for `O=C(O)C1CCN(Cc2ccc(Cl)cc2)CC1`, -0.653 (inactive).
For `COc1cccc(NC(=O)c2cc(-c3cccc(OC)c3)n[nH]2)c1` the value was -1.44 (inactive); for `CCn1cc(S(=O)(=O)Nc2cc(C)on2)cn1`, -2.19 (active).
Turning to `Cc1ccc2c(c1)-c1onc(C(=O)N3CCCCC3)c1CO2`, the z-score was -1.74 (inactive).
The same measure for `COC(=O)CSc1nc(-c2ccccc2)cc(C)c1C#N`: -0.143 (inactive).
For `NCc1cc(C2CC2)n[nH]1` the value was -0.734 (inactive); for `CC(C)(Oc1ccc(Cl)cc1)C(=O)Nc1ccc2oc(-c3cccnc3)nc2c1`, 0.188 (inactive); for `Cc1cc2c(cc1S(=O)(=O)CCC(=O)N1CCCC1)OCC(=O)N2`, -1.11 (inactive).
The same measure for `Cc1cc(-c2ccc(S(=O)(=O)NC3CCCc4ccccc43)s2)n[nH]1` (configuration not stated): 0.15 (inactive).
